ChEMBL document CHEMBL1125356, “Synthesis and evaluation of novel spermidine derivatives as targeted cancer chemotherapeutic agents” (J Med Chem, 1992)

How the values were obtained:
B16 [1] = assay: The compound was tested for inhibition of B16-BL6 melanoma cells growing in culture with 0.25 mM DFMO.; type: functional, cell-based; conditions: Mus musculus
B16 [2] = assay: The compound was tested for inhibition of B16-BL6 melanoma cells growing in culture.; type: functional, cell-based; conditions: Mus musculus
B16 [3] = assay: The compound was tested in vitro for inhibition of cell growth on the B16-BL6 melanoma cells at 0.0(mM)conc.; type: functional, Mus musculus
B16 [4] = assay: The compound was tested in vitro for inhibition of cell growth on the B16-BL6 melanoma cells at 0.1(mM)conc.; type: functional, Mus musculus
B16 [5] = assay: The compound was tested in vitro for inhibition of cell growth on the B16-BL6 melanoma cells at 0.25(mM)conc.; type: functional, Mus musculus
B16 [6] = assay: The compound was tested in vitro for inhibition of cell growth on the B16-BL6 melanoma cells at 0.5(mM)conc.; type: functional, Mus musculus
B16 [7] = assay: The compound was tested in vitro for inhibition of cell growth on the B16-BL6 melanoma cells at 0.75(mM)conc.; type: functional, Mus musculus
B16 [8] = assay: The compound was tested in vitro for inhibition of cell growth on the B16-BL6 melanoma cells at 1.0(mM)conc.; type: functional, Mus musculus
B16 [9] = assay: The compound was tested on [3H]spermidine uptake into BL6 cells at 0.5(mM)conc; type: functional, Mus musculus
Procedure, shortened: (§1)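 B16-BL6 melanoma cells were grown in DMEM with 10% heat-inactivated FBS, pyruvate, nonessential amino acids, glutamine, vitamins and 5 μg/mL insulin at […] in 5% CO2. They were pretreated with DFMO at 0–1.0 mM, then [3H]spermidine uptake was read as cpm per million cells. Values are mean ± SEM, compared by Duncan's and LSD tests.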

B16 [10] = assay: The compound was tested on [3H]-spermidine uptake into BL6 cells at 0.75(mM)conc; type: functional, Mus musculus; procedure, shortened: as §1
B16 [11] = assay: The compound was tested on [3H]spermidine uptake into BL6 cells at 1.0(mM)conc; type: functional, Mus musculus; procedure, shortened: as §1
B16 [12] = assay: The compound was tested on spermidine content of the cells at 0.1(mM)conc; type: functional, Mus musculus
Procedure, shortened: (§2)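 B16-BL6 cells were cultured in supplemented DMEM and pretreated with DFMO at 0–1.0 mM. Cells were PBS-washed and pelleted, then extracted in 0.3 M perchloric acid with 1,6-hexanediamine internal standard (10 nmol per million cells). Extracts were benzoylated before the column and run by reversed-phase HPLC on a C8 cartridge at ambient temperature, 1.5 mL/min. Quantitation used a 0.05–10 nmol/mL standard curve.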

B16 [13] = assay: The compound was tested on spermidine content of the cells at 0.25(mM)conc; type: functional, Mus musculus; procedure, shortened: as §2
B16 [14] = assay: The compound was tested on spermidine content of the cells at 0.5 mM) conc; type: functional, Mus musculus; procedure, shortened: as §2
B16 [15] = assay: The compound was tested on spermidine content of the cells at 0.75(mM)conc; type: functional, Mus musculus; procedure, shortened: as §2
B16 [16] = assay: The compound was tested on spermidine content of the cells at 1.0(mM)conc; type: functional, Mus musculus; procedure, shortened: as §2
B16 [17] = assay: The compound was tested on [3H]spermidine uptake into BL6 cells at 0.0(mM)conc; type: functional, Mus musculus; procedure, shortened: as §1
B16 [18] = assay: The compound was tested on [3H]-spermidine uptake into BL6 cells at 0.1(mM)conc; type: functional, Mus musculus; procedure, shortened: as §1
B16 [19] = assay: The compound was tested on spermidine content of the cells at 0.0(mM)conc; type: functional, Mus musculus; procedure, shortened: as §2
B16 [20] = assay: The compound was tested on [3H]spermidine uptake into BL6 cells at 0.25(mM)conc; type: functional, Mus musculus; procedure, shortened: as §1

Question: Which IC50 (B16 [1]) does the source give for `CC(=O)NCCc1ccc(O)c(O)c1` here?
Answer: 2060 µM

Question: What about the IC50 (B16 [2]) of the same compound?
Answer: 1220 µM

Question: What does the source list for `NCCCNC(CCCN)C(=O)NCCc1ccc(N(CCCl)CCCl)cc1` (stereo unspecified)?
Answer: IC50 (B16 [1]): 512 µM; IC50 (B16 [2]): 333 µM

Question: What does the source list for `NCCCNC(CCCN)C(=O)NCCc1ccc(O)c(O)c1` (stereo unspecified)?
Answer: IC50 (B16 [1]): 1310 µM; IC50 (B16 [2]): 1230 µM

Question: `O=C(O)CCCc1ccc(N(CCCl)CCCl)cc1` [CHLORAMBUCIL] was tested. Which IC50 (B16 [1]) did it give?
Answer: 280 µM

Question: And the IC50 (B16 [2])?
Answer: 220 µM

Question: `NCCCC(N)(C(=O)O)C(F)F` (stereo unspecified) [EFLORNITHINE] was tested. Which Cell growth (B16 [3]) did it give?
Answer: 2430000 number of cells ml-1

Question: What about the Cell growth (B16 [4]) of the same compound?
Answer: 2180000 number of cells ml-1

Question: What about the Cell growth (B16 [5]) of the same compound?
Answer: 1940000 number of cells ml-1

Question: And the Cell growth (B16 [6])?
Answer: 1090000 number of cells ml-1

Question: What about the Cell growth (B16 [7]) of the same compound?
Answer: 1330000 number of cells ml-1

Question: What about the Cell growth (B16 [8]) of the same compound?
Answer: 1480000 number of cells ml-1

Question: What about the cpm/million cells (B16 [9]) of the same compound?
Answer: 214540

Question: What about the cpm/million cells (B16 [10]) of the same compound?
Answer: 226404

Question: And the cpm/million cells (B16 [11])?
Answer: 250160

Question: What about the Spermidine concentration (B16 [12]) of the same compound?
Answer: 0.6 nM (10e6*cells)-1

Question: What about the Spermidine concentration (B16 [13]) of the same compound?
Answer: 0.34 nM (10e6*cells)-1

Question: And the Spermidine concentration (B16 [14])?
Answer: 0.55 nM (10e6*cells)-1

Question: And the Spermidine concentration (B16 [15])?
Answer: 0.52 nM (10e6*cells)-1

Question: And the Spermidine concentration (B16 [16])?
Answer: 0.35 nM (10e6*cells)-1

Question: And the cpm/million cells (B16 [17])?
Answer: 146600

Question: And the cpm/million cells (B16 [18])?
Answer: 221610

Question: What about the Spermidine concentration (B16 [19]) of the same compound?
Answer: 2.07 nM (10e6*cells)-1

Question: And the cpm/million cells (B16 [20])?
Answer: 219910
